Measured values as given in publication PMC6369923 (Journal of immunology (Baltimore, Md. : 1950), 2019).
Ends that are not written are not given here.

Tests used:
[1] = mice; cited from earlier work
MRGPRX2 (human MC) = details: cited from earlier work
MRGPRX2 = details: LL-37 as agonist; cited from earlier work
[2] = system: MRGPRX2 (RBL-MRGPRX2 cells); assay: Ca2+ mobilization in RBL-MRGPRX2 cells; format: cell-based; details: PTx 100 ng/mL, 16 h, Indo-1, agonist compound 48/80 1 μg/mL, AG-30/5C 1 μM or Icatibant 20 μg/mL, representative traces
[3] = system: MRGPRX2 (HTLA-MRGPRX2 cells); details: cited from earlier work
[4] = treatment of hereditary angioedema; cited from earlier work
[5] = system: MRGPRX2 (HTLA-MRGPRX2 cells); assay: Ca2+ mobilization in HTLA-MRGPRX2 cells; format: cell-based; details: compound 48/80 30 μg/mL, AG-30/5C 10 μM, Icatibant 30 μg/mL; FLIPR-Tetra; representative traces
How it was run: (§1)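 HTLA cells (HEK-293T stably expressing β-arrestin2-TEV) were stably transfected with the MRGPRX2-Tango or MRGPRX4-Tango plasmid, and a single-cell-derived clone was checked for receptor expression by anti-FLAG flow cytometry. Cells were plated at 10^4 per well on collagen and grown 24 h at 37°C, then loaded with Calcium 6 dye for 2 h at 37°C. After 1 h equilibration at room temperature, test compound was added and fluorescence imaged every 1 s for 5 min on FLIPR-Tetra.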

[6] = system: MRGPRX2 (RBL-2H3 cells stably expressing MRGPRX2); assay: RBL-MRGPRX2 degranulation; format: cell-based
How it was run: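 RBL-2H3 cells stably expressing MRGPRX2 were kept in 1 mg/mL G418. Cells were seeded at 5 × 10^4 per well and cultured overnight with or without pertussis toxin (100 ng/mL, 16 h), then washed twice into HEPES buffer with 0.1% BSA. Optional resveratrol was 100 μM for 5 min. Cells were stimulated with test compound for 30 min at 37°C, and β-hexosaminidase release was measured with 1 mM PNAG (1 h, 37°C) at A405 as percent of total.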

[7] = system: LAD2 cells (human MC line, endogenously expressing MRGPRX2); assay: LAD2 degranulation; format: cell-based; details: resveratrol 100 μM, 5 min, 30 min
How it was run: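 LAD2 cells were grown in StemPro-34 with rhSCF (100 ng/mL), washed, and seeded at 10^4 per well in HEPES buffer with 0.1% BSA. Where used, resveratrol pretreatment was 100 μM for 5 min, followed by stimulation with test compound for 30 min at 37°C. Supernatant or Triton X-100 lysate of unstimulated cells (total) was incubated with 1 mM PNAG for 1 h at 37°C, stopped with carbonate buffer, and read at A405. Result is percent β-hexosaminidase release; three experiments.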

[8] = system: MRGPRX2 (HTLA-MRGPRX2 cells); assay: Tango assay; format: cell-based; details: resveratrol 100 μM, 5 min
How it was run: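 HTLA cells (HEK-293T expressing β-arrestin2-TEV) stably transfected with MRGPRX2-Tango; single-cell clone, surface FLAG checked by flow. 50,000 cells/well on poly-L-lysine, triplicate, antibiotic-free medium, 6 h at 37°C; resveratrol 100 μM 5 min where used, then agonist 16 h at 37°C; Bright-Glo luminescence. Ca2+: Calcium 6 dye 2 h 37°C, 1 h room temperature, FLIPR read every 1 s for 5 min. Mean ± SEM, three experiments.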

[9] = system: IgE-mediated MC degranulation; details: cited from earlier work
[10] = system: MRGPRX4 (HTLA-MRGPRX4 cells); assay: Ca2+ mobilization in HTLA-MRGPRX4 cells; format: cell-based; details: nateglinide 30 μM, AG-30/5C 10 μM, compound 48/80 30 μg/mL; FLIPR-Tetra; representative traces
How it was run: as §1

[11] = system: MRGPRX4 (HTLA-MRGPRX4 cells); assay: Tango assay; format: cell-based; details: nateglinide 30 μM, 16 h, 37°C, three experiments
How it was run: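 Tango line from HTLA cells (HEK-293T with β-arrestin2-TEV) stably transfected with MRGPRX4-Tango, single-cell cloned, surface FLAG confirmed by flow. Cells plated at 50,000/well on poly-L-lysine in triplicate, antibiotic-free medium, 6 h at 37°C, then agonist 16 h at 37°C; Bright-Glo luminescence. Ca2+ traces: Calcium 6 loading 2 h 37°C, 1 h room-temperature equilibration, FLIPR imaging every 1 s over 5 min.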

LL-37
vaccine adjuvant activity [1]: safe and effective vaccine adjuvant in mice
activation of human MC via MRGPRX2 (literature) (MRGPRX2 (human MC)): activate human MC
receptor phosphorylation, desensitization and internalization (MRGPRX2): resistant to phosphorylation, desensitization and internalization

Icatibant
effect of pertussis toxin on agonist-induced Ca2+ mobilization [2]: completely blocked Icatibant-induced degranulation but not Ca^2+ mobilization
β-arrestin-mediated gene expression (literature) ([3]; HTLA cells expressing MRGPRX2-Tango): does not activate β-arrestin-mediated gene expression
MC degranulation via MRGPRX2 (literature) (MRGPRX2 (human MC)): promotes MC degranulation via MRPGRX2
injection site pseudo-allergic drug reaction [4]: injection site pseudo-allergic drug reaction in nearly every patient
peak Ca2+ mobilization, high concentration [5]: induced Ca^2+ mobilization although the peak was much shorter than compound 48/80
effect of pertussis toxin on agonist-induced degranulation ([6]; RBL-MRGPRX2, PTx 100 ng/mL, 16 h, agonist compound 48/80 1 μg/mL or AG-30/5C 1 μM (p ≤ 0.001), or Icatibant 20 μg/mL): completely blocked

Oc1ccc(/C=C/c2cc(O)cc(O)c2)cc1 [resveratrol]
inhibition of constitutive MRGPRX2-mediated Tango ([3]; NIH Clinical Collection library (NCC-1) screen): inhibitor of constitutive MRGPRX2-mediated Tango
inhibition of Icatibant-induced degranulation, LAD2 ([7]; Icatibant 20 μg/mL): significant (p≤ 0.05 and p≤ 0.001) inhibition
inhibition of compound 48/80- and AG-30/5C-induced degranulation, LAD2 ([7]; compound 48/80 1 μg/mL or AG-30/5C 1 μM): significantly (p ≤0.05, 0.01 and 0.001) reduced degranulation
inhibition of Icatibant-induced degranulation, RBL-MRGPRX2 ([6]; resveratrol 100 μM, 5 min, Icatibant 20 μg/mL, 30 min): significant (p≤ 0.05 and p≤ 0.001) inhibition
inhibition of compound 48/80- and AG-30/5C-induced degranulation, RBL-MRGPRX2 ([6]; resveratrol 100 μM, 5 min, compound 48/80 1 μg/mL or AG-30/5C 1 μM, 30 min): significantly (p ≤0.05, 0.01 and 0.001) reduced degranulation
effect on AG-30/5C Tango response ([8]; AG-30/5C 10 μM overnight): no effect on Tango
inhibition of compound 48/80-induced β-arrestin gene expression (Tango) ([8]; compound 48/80 3.0, 10 and 20 μg/mL overnight): significant (p≤ 0.01 and p≤ 0.001) inhibition
inhibition of IgE-mediated MC degranulation [9]: activates sirtuin 1 (sirt1) to inhibit IgE-mediated MC degranulation

human β-defensin 3: host defense peptide (GIINTLQKYYCRVRGGRCAVLSCLPKEEQIGKCSTRGRKCCRRKK; ends and bridges not checked; cysteine pairing not given here; UniProt P81534 23-67, looked up)
effect of PTx on MC degranulation and Ca2+ mobilization (literature) (MRGPRX2 (human MC)): inhibits MC degranulation in response to host defense peptide, human β-defensin 3 without affecting Ca^2+ mobilization

CC(C)[C@H]1CC[C@H](C(=O)N[C@H](Cc2ccccc2)C(=O)O)CC1 [nateglinide]
Ca2+ mobilization via MRGPRX4 [10]: causes an increase in Ca^2+ mobilization
β-arrestin-mediated gene expression via MRGPRX4 (Tango), in words ([11]; AG-30/5C 10 μM, compound 48/80 30 μg/mL): induces β-arrestin-mediated gene expression
increase in β-arrestin-mediated gene expression via MRGPRX4 [11]: > 100 fold
